Experimental data: ChEMBL document CHEMBL1146066, “4-quinolone derivatives: high-affinity ligands at the benzodiazepine site of brain GABA A receptors. synthesis, pharmacology, and pharmacophore modeling” (J Med Chem, 2006)

Tests used:
[1] = biological target: GABA-A receptor; anion channel; test: Displacement of [3H]flumazenil from GABA-A receptor in rat cortical membranes; type: cell membranes, Membrane
How it was run: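 Rat cortex was homogenized in Tris-HCl, washed by centrifugation, incubated 30 min at 37 °C, and stored frozen. Assays used ca. 50 µg protein per 0.55 mL in Tris-citrate 50 mM pH 7.1 with 1 nM [3H]flumazenil for 40 min on ice, then filtered. Nonspecific binding came from 1 µM clonazepam.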

[2] = biological target: T1, GABA A receptor alpha-3/beta-2/gamma-2 (Homo sapiens, UniProt P18507+P34903+P47870); test: Displacement of [3H]Flumazenil from human GABA-Aalpha3 receptor plus beta-2-gamma-2 expressed in HEK293 cells; type: cell-based
T1 sequence (P47870 whole entry): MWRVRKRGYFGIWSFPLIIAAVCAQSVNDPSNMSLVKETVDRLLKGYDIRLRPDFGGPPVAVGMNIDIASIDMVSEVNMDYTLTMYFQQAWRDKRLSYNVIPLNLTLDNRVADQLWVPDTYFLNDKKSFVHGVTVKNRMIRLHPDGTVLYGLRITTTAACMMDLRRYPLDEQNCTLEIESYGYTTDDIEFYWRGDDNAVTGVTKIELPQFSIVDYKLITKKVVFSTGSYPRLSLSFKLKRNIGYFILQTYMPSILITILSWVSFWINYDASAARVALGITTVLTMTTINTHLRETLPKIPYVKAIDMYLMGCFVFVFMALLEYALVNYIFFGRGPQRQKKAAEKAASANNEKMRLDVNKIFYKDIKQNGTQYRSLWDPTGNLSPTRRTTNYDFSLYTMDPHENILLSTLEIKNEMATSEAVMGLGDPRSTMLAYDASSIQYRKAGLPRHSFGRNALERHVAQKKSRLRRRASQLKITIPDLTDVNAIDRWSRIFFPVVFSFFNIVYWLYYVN
T1 sequence (P18507 whole entry): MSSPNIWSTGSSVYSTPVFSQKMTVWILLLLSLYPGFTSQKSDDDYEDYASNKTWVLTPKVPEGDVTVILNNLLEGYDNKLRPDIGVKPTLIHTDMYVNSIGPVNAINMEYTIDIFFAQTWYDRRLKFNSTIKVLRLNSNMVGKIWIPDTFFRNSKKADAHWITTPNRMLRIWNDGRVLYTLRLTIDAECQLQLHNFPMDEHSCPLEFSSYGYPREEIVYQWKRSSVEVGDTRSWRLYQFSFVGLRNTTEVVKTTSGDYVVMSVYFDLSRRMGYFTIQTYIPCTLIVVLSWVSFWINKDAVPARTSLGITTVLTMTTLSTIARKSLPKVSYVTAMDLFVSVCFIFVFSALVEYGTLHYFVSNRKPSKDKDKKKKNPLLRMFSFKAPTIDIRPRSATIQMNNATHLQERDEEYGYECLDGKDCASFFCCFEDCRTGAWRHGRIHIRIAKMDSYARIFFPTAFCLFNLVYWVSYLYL
T1 sequence (P34903 whole entry): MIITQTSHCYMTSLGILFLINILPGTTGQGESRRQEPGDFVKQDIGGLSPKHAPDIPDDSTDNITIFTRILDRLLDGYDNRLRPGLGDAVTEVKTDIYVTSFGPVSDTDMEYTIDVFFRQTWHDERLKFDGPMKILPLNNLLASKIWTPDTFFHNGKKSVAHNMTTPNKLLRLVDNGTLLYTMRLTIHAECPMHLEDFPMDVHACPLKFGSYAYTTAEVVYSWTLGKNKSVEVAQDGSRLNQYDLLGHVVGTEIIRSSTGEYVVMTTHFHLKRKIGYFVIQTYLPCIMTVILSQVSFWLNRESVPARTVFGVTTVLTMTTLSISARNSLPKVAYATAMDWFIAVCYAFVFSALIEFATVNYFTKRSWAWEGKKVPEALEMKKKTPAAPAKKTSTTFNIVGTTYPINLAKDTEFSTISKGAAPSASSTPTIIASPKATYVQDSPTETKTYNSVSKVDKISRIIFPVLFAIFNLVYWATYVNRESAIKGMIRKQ
How it was run: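 Membranes of HEK 293 cells carrying human α1β2γ2S or α3β2γ2S GABAA receptors, ca. 25 µg protein per 0.55 mL assay in Tris-citrate 50 mM pH 7.1. Incubated with 1 nM [3H]flumazenil (87 Ci/mmol) and test substance at 0-4 °C for 40 min, then filtered on GF/C and washed. Nonspecific binding taken with 1 µM clonazepam.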

[3] = biological target: GABA A receptor alpha-1/beta-2/gamma-2 (Homo sapiens); test: Displacement of [3H]Flumazenil from human GABA-Aalpha1 receptor plus beta-2-gamma-2 expressed in HEK293 cells
[4] = Selectivity for human GABA-Aalpha1 receptor plus beta-2-gamma-2 over GABA-Aalpha3 receptor plus beta2gamma2

Row | SMILES | Ki [1] [nM] | also measured
1 | CCc1ccc2ncc(C(=O)O)c(O)c2c1 | 208 | –
2 | CCOC(=O)c1c(C)nc2ccc(Br)cc2c1O | 4200 | –
3 | CCOC(=O)c1cnc2ccnn2c1O | > 10000 | –
4 | CCOC(=O)c1cnc2ccc(C(C)C)cc2c1O | 15 | –
5 | CCOC(=O)c1cnc2ccc(Br)cc2c1O | 16 | Ki [2]: 26 nM; Ki [3]: 14 nM; Ratio Ki [4]: 2
6 | CCc1ccc2ncc(C(=O)OC(C)CC(C)C)c(O)c2c1 (stereo unspecified) | 295 | –
7 | CCCOC(=O)c1cnc2cc(C)nn2c1O | 870 | –
8 | CCOC(=O)c1cnc2cc(C)nn2c1O | > 10000 | –
9 | CCc1ccc2ncc(C(=O)OC3CCCC3)c(O)c2c1 | 19 | –
10 | CCOC(=O)c1cnc2ccc(C(F)(F)F)cc2c1O | 122 | –
11 | CCCOC(=O)c1cnc2ccc(Cc3ccccc3)cc2c1O | 0.17 | –
12 | CCOC(=O)c1cnc2ccc(Cc3ccccc3)cc2c1O | 1.4 | Ki [2]: 7.2 nM; Ki [3]: 0.27 nM
13 | CCCNC(=O)c1cnc2ccc(Cc3ccccc3)cc2c1O | 0.048 | –
14 | CCOC(=O)c1cnc2ccccc2c1O | 78 | –
15 | CCOC(=O)c1c[nH]c2ccc(Cc3ccccc3)cc2c1=O | – | Ratio Ki [4]: 27

Now from value to compound, other results behind:

Row | Ki [1] [nM] | SMILES | also measured
16 | 0.26 | CCCNC(=O)c1cnc2ccc(CC)cc2c1O | –
17 | 20 | CCOC(=O)c1cnc2ccc(CC)cc2c1O | –
18 | 0.54 | CCCCNC(=O)c1cnc2ccc(CC)cc2c1O | –
19 | 35 | CCCCCOC(=O)c1cnc2ccc(CC)cc2c1O | –
20 | 28 | CCc1ccc2ncc(C(=O)OCC(C)CC)c(O)c2c1 (stereo unspecified) | –
21 | 1.8 | CCCOC(=O)c1cnc2ccc(CC)cc2c1O | –
22 | 13 | CCCCOC(=O)c1cnc2ccc(CC)cc2c1O | –
23 | 92 | CCc1ccc2ncc(C(=O)OCC(CC)CC)c(O)c2c1 | –
24 | 214 | CCc1ccc2ncc(C(=O)OC(C)C)c(O)c2c1 | –
25 | 2600 | CCc1ccc2ncc(C(=O)OC(CC)CC)c(O)c2c1 | –
26 | 28 | CCc1ccc2ncc(C(=O)OCCC(C)C)c(O)c2c1 | Ki [2]: 89 nM; Ki [3]: 4.1 nM; Ratio Ki [4]: 22
27 | 17 | CCCc1ccc2ncc(C(=O)OCC)c(O)c2c1 | –
28 | 54 | CCCCOC(=O)c1cnc2ccccc2c1O | –
